What was measured:
Format in all cases: functional
DU-145 [1] = assay: Antiproliferative activity against human DU145 cells assessed as reduction in cell growth incubated for 96 hrs by propidium iodide based 2D monolayer assay; settings: DU-145, 96 h
In short: (§1)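 After 24 h recovery, compound in medium or medium alone (control wells) was added at 10 half-log concentrations from 0.0032 to 100 µM, in triplicate, with at most 0.3% DMSO. After 96 h, wells were PBS-washed, stained with 7 µg/ml PI and 0.1% Triton X-100, and fluorescence read at 530/620 nm. IC50 came from a 4-parameter fit, geometric mean.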

LNCaP [2] = assay: Antiproliferative activity against human LNCAP cells assessed as reduction in cell growth incubated for 96 hrs by propidium iodide based 2D monolayer assay; in short: as §1
VCaP [3] = assay: Antiproliferative activity against human VCaP cells assessed as reduction in cell growth incubated for 96 hrs by propidium iodide based 2D monolayer assay
In short: (§2)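 VCaP cells in RPMI 1640 with 10% FCS at 37 °C, 5% CO2, seeded 4,000–20,000 cells/well and left 24 h before dosing. Compounds from DMSO stocks were diluted in half-log steps in medium, 10 concentrations 0.0032–100 μM, triplicate wells, max 0.3% DMSO. After 96 h, cells were washed, stained with 7 μg/ml propidium iodide plus 0.1% Triton X-100 for 1–2 h at room temperature, and fluorescence read at ex 530/em 620 nm.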

VCaP [4] = assay: Antiproliferative activity against human VCaP cells assessed as T/C value at 3.2 x 10^-3 uM incubated for 96 hrs by propidium iodide based 2D monolayer assay; in short: as §2
VCaP [5] = assay: Antiproliferative activity against human VCaP cells assessed as T/C value at 1 x 10^-2 uM incubated for 96 hrs by propidium iodide based 2D monolayer assay
In short: as §1, with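 “Cells were kept in RPMI 1640 with 25 mM HEPES, 10% FCS and gentamicin at 37 °C under 5% CO2, and plated at 4,000-20,000 cells/well. After 24” for “After 24”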

VCaP [6] = assay: Antiproliferative activity against human VCaP cells assessed as T/C value at 3.2 x 10^-2 uM incubated for 96 hrs by propidium iodide based 2D monolayer assay; in short: as §2
VCaP [7] = assay: Antiproliferative activity against human VCaP cells assessed as T/C value at 1 x 10^-1 uM incubated for 96 hrs by propidium iodide based 2D monolayer assay
In short: as §1, with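 “Cells were kept in RPMI 1640 with 25 mM HEPES, 10% FCS and gentamicin at 37 °C under 5% CO2, and plated at 4,000-20,000 cells/well. After 24” for “After 24”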

VCaP [8] = assay: Antiproliferative activity against human VCaP cells assessed as T/C value at 3.2 x 10^-1 uM incubated for 96 hrs by propidium iodide based 2D monolayer assay; in short: as §2
VCaP [9] = assay: Antiproliferative activity against human VCaP cells assessed as T/C value at 1 uM incubated for 96 hrs by propidium iodide based 2D monolayer assay
In short: as §1, with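 “Cells were kept in RPMI 1640 with 25 mM HEPES, 10% FCS and gentamicin at 37 °C under 5% CO2, and plated at 4,000-20,000 cells/well. After 24” for “After 24”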

VCaP [10] = assay: Antiproliferative activity against human VCaP cells assessed as T/C value at 1 x 10^1 uM incubated for 96 hrs by propidium iodide based 2D monolayer assay
In short: as §1, with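 “Cells were kept in RPMI 1640 with 25 mM HEPES, 10% FCS and gentamicin at 37 °C under 5% CO2, and plated at 4,000-20,000 cells/well. After 24” for “After 24”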

VCaP [11] = assay: Antiproliferative activity against human VCaP cells assessed as T/C value at 3.2 x 10^1 uM incubated for 96 hrs by propidium iodide based 2D monolayer assay; in short: as §2
VCaP [12] = assay: Antiproliferative activity against human VCaP cells assessed as T/C value at 1 x 10^2 uM incubated for 96 hrs by propidium iodide based 2D monolayer assay
In short: as §1, with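 “Cells were kept in RPMI 1640 with 25 mM HEPES, 10% FCS and gentamicin at 37 °C under 5% CO2, and plated at 4,000-20,000 cells/well. After 24” for “After 24”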

LNCaP [13] = assay: Antiproliferative activity against human LNCAP cells assessed as T/C value at 3.2 x 10^-3 uM incubated for 96 hrs by propidium iodide based 2D monolayer assay
In short: as §1, with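 “Cells were kept in RPMI 1640 with 25 mM HEPES, 10% FCS and gentamicin at 37 °C under 5% CO2, and plated at 4,000-20,000 cells/well. After 24” for “After 24”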

LNCaP [14] = assay: Antiproliferative activity against human LNCAP cells assessed as T/C value at 3.2 x 10^-2 uM incubated for 96 hrs by propidium iodide based 2D monolayer assay
In short: as §1, with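 “Cells were kept in RPMI 1640 with 25 mM HEPES, 10% FCS and gentamicin at 37 °C under 5% CO2, and plated at 4,000-20,000 cells/well. After 24” for “After 24”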

LNCaP [15] = assay: Antiproliferative activity against human LNCAP cells assessed as T/C value at 1 x 10^-1 uM incubated for 96 hrs by propidium iodide based 2D monolayer assay
In short: as §1, with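 “Cells were kept in RPMI 1640 with 25 mM HEPES, 10% FCS and gentamicin at 37 °C under 5% CO2, and plated at 4,000-20,000 cells/well. After 24” for “After 24”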

LNCaP [16] = assay: Antiproliferative activity against human LNCAP cells assessed as T/C value at 1 uM incubated for 96 hrs by propidium iodide based 2D monolayer assay
In short: as §1, with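 “Cells were kept in RPMI 1640 with 25 mM HEPES, 10% FCS and gentamicin at 37 °C under 5% CO2, and plated at 4,000-20,000 cells/well. After 24” for “After 24”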

LNCaP [17] = assay: Antiproliferative activity against human LNCAP cells assessed as T/C value at 3.2 uM incubated for 96 hrs by propidium iodide based 2D monolayer assay
In short: as §1, with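 “Cells were kept in RPMI 1640 with 25 mM HEPES, 10% FCS and gentamicin at 37 °C under 5% CO2, and plated at 4,000-20,000 cells/well. After 24” for “After 24”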

LNCaP [18] = assay: Antiproliferative activity against human LNCAP cells assessed as T/C value at 1 x 10^2 uM incubated for 96 hrs by propidium iodide based 2D monolayer assay
In short: as §1, with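 “Cells were kept in RPMI 1640 with 25 mM HEPES, 10% FCS and gentamicin at 37 °C under 5% CO2, and plated at 4,000-20,000 cells/well. After 24” for “After 24”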

CWR22R [19] = assay: Antiproliferative activity against human 22Rv1 cells assessed as T/C value at 3.2 x 10^-3 uM incubated for 96 hrs by propidium iodide based 2D monolayer assay
In short: as §1, with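 “Cells were kept in RPMI 1640 with 25 mM HEPES, 10% FCS and gentamicin at 37 °C under 5% CO2, and plated at 4,000-20,000 cells/well. After 24” for “After 24”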

CWR22R [20] = assay: Antiproliferative activity against human 22Rv1 cells assessed as T/C value at 1 x 10^-2 uM incubated for 96 hrs by propidium iodide based 2D monolayer assay
In short: as §1, with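 “Cells were kept in RPMI 1640 with 25 mM HEPES, 10% FCS and gentamicin at 37 °C under 5% CO2, and plated at 4,000-20,000 cells/well. After 24” for “After 24”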

CWR22R [21] = assay: Antiproliferative activity against human 22Rv1 cells assessed as T/C value at 3.2 x 10^-2 uM incubated for 96 hrs by propidium iodide based 2D monolayer assay
In short: as §1, with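 “Cells were kept in RPMI 1640 with 25 mM HEPES, 10% FCS and gentamicin at 37 °C under 5% CO2, and plated at 4,000-20,000 cells/well. After 24” for “After 24”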

CWR22R [22] = assay: Antiproliferative activity against human 22Rv1 cells assessed as T/C value at 1 x 10^-1 uM incubated for 96 hrs by propidium iodide based 2D monolayer assay
In short: as §1, with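 “Cells were kept in RPMI 1640 with 25 mM HEPES, 10% FCS and gentamicin at 37 °C under 5% CO2, and plated at 4,000-20,000 cells/well. After 24” for “After 24”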

CWR22R [23] = assay: Antiproliferative activity against human 22Rv1 cells assessed as T/C value at 3.2 x 10^-1 uM incubated for 96 hrs by propidium iodide based 2D monolayer assay
In short: as §1, with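 “Cells were kept in RPMI 1640 with 25 mM HEPES, 10% FCS and gentamicin at 37 °C under 5% CO2, and plated at 4,000-20,000 cells/well. After 24” for “After 24”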

CWR22R [24] = assay: Antiproliferative activity against human 22Rv1 cells assessed as T/C value at 1 uM incubated for 96 hrs by propidium iodide based 2D monolayer assay
In short: as §1, with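 “Cells were kept in RPMI 1640 with 25 mM HEPES, 10% FCS and gentamicin at 37 °C under 5% CO2, and plated at 4,000-20,000 cells/well. After 24” for “After 24”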

CWR22R [25] = assay: Antiproliferative activity against human 22Rv1 cells assessed as T/C value at 1 x 10^1 uM incubated for 96 hrs by propidium iodide based 2D monolayer assay
In short: as §1, with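 “Cells were kept in RPMI 1640 with 25 mM HEPES, 10% FCS and gentamicin at 37 °C under 5% CO2, and plated at 4,000-20,000 cells/well. After 24” for “After 24”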

CWR22R [26] = assay: Antiproliferative activity against human 22Rv1 cells assessed as T/C value at 3.2 x 10^1 uM incubated for 96 hrs by propidium iodide based 2D monolayer assay
In short: as §1, with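 “Cells were kept in RPMI 1640 with 25 mM HEPES, 10% FCS and gentamicin at 37 °C under 5% CO2, and plated at 4,000-20,000 cells/well. After 24” for “After 24”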

DU-145 [27] = assay: Antiproliferative activity against human DU145 cells assessed as T/C value at 3.2 x 10^-3 uM incubated for 96 hrs by propidium iodide based 2D monolayer assay; in short: as §1
DU-145 [28] = assay: Antiproliferative activity against human DU145 cells assessed as T/C value at 1 x 10^-2 uM incubated for 96 hrs by propidium iodide based 2D monolayer assay; in short: as §1
DU-145 [29] = assay: Antiproliferative activity against human DU145 cells assessed as T/C value at 1 x 10^-1 uM incubated for 96 hrs by propidium iodide based 2D monolayer assay; in short: as §1
DU-145 [30] = assay: Antiproliferative activity against human DU145 cells assessed as T/C value at 3.2 x 10^-1 uM incubated for 96 hrs by propidium iodide based 2D monolayer assay; in short: as §1
DU-145 [31] = assay: Antiproliferative activity against human DU145 cells assessed as T/C value at 1 uM incubated for 96 hrs by propidium iodide based 2D monolayer assay; in short: as §1
DU-145 [32] = assay: Antiproliferative activity against human DU145 cells assessed as T/C value at 1 x 10^2 uM incubated for 96 hrs by propidium iodide based 2D monolayer assay
In short: as §1, with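 “Cells were kept in RPMI 1640 with 25 mM HEPES, 10% FCS and gentamicin at 37 °C under 5% CO2, and plated at 4,000-20,000 cells/well. After 24” for “After 24”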

Row | SMILES | IC50 (DU-145 [1]) [µM] | IC50 (LNCaP [2]) [µM] | IC50 (VCaP [3]) [µM] | T/C (VCaP [4]) | T/C (VCaP [5]) | T/C (VCaP [6]) | T/C (VCaP [7]) | T/C (VCaP [8]) | T/C (VCaP [9]) | T/C (VCaP [10]) | T/C (VCaP [11]) | T/C (VCaP [12]) | T/C (LNCaP [13]) | T/C (LNCaP [14]) | T/C (LNCaP [15]) | T/C (LNCaP [16]) | T/C (LNCaP [17]) | T/C (LNCaP [18]) | T/C (CWR22R [19]) | T/C (CWR22R [20]) | further results
1 | CC(O)(COc1cccc(S(F)(F)(F)(F)F)c1)C(=O)Nc1ccc([N+](=O)[O-])c(C(F)(F)F)c1 (racemic) | 7.4 | 3.3 | 5.3 | 103 - 109% | 97 - 108% | 86 - 107% | 94 - 115% | 94 - 113% | 94 - 108% | 22% | 2 - 4% | 5 - 11% | 92 - 98% | 92 - 95% | 87 - 113% | 84 - 93% | 54 - 71% | 1 - 2% | 97 - 104% | 100 - 106% | IC70 (DU-145 [1]): 7.24 to 8.54 µM; IC70 (LNCaP [2]): 4.37 to 5.15 µM; IC70 (VCaP [3]): 7.82 to 8.69 µM; T/C (CWR22R [21]): 108 - 110%; T/C (CWR22R [22]): 106 - 110%; T/C (CWR22R [23]): 107 - 111%; T/C (CWR22R [24]): 101 - 109%; T/C (CWR22R [25]): 13 - 14%; T/C (CWR22R [26]): 2%; T/C (DU-145 [27]): 111 - 116%; T/C (DU-145 [28]): 115 - 122%; T/C (DU-145 [29]): 118 - 124%; T/C (DU-145 [30]): 121 - 129%; T/C (DU-145 [31]): 122 - 125%; T/C (DU-145 [32]): 1%
2 | CC(O)(COc1ccccc1C(F)(F)F)C(=O)Nc1ccc(S(F)(F)(F)(F)F)cc1 (racemic) | 7.1 | 1.2 | 3.1 | 97 - 98% | 87 - 102% | 87 - 93% | 75 - 96% | 73 - 91% | 58 - 85% | 11 - 28% | 3 - 11% | 5 - 10% | 91 - 100% | 88 - 94% | 83 - 84% | 25 - 60% | 2 - 7% | 1 - 2% | 101 - 106% | 99 - 104% | T/C (CWR22R [21]): 100 - 108%; T/C (CWR22R [22]): 93 - 107%; T/C (CWR22R [23]): 69 - 110%; T/C (CWR22R [24]): 9 - 81%; T/C (CWR22R [25]): 1 - 6%; T/C (CWR22R [26]): 1 - 3%; T/C (DU-145 [27]): 102 - 112%; T/C (DU-145 [28]): 103 - 119%; T/C (DU-145 [29]): 108 - 127%; T/C (DU-145 [30]): 107 - 132%; T/C (DU-145 [31]): 88 - 127%; T/C (DU-145 [32]): 1%

From ChEMBL document CHEMBL4364301 (Eur J Med Chem, 2019)
